Here are results for two compounds from ChEMBL document CHEMBL4334444, “Studies of Jatrogossone A as a Reactive Oxygen Species Inducer in Cancer Cellular Models” (J Nat Prod, 2019).

SMILES strings stand for the structures. Active and inactive are the calls of the source. The calls are words filed in the database; no cut-off is given here.

In assay [1] the test system is U2OS. Put plainly: Induction of ROS generation in human U2OS cells at 10 to 30 uM incubated for 1 hr in presence of NAC by CellROX green reagent based fluorescence assay. It counts as functional, cell-based. In short, it runs like this:
(§1)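 CellROX green assay in MCF-7 or U2OS cells. Cells were exposed to test compound for 1 h at 37 °C alongside 0.5% DMSO (negative control) and menadione 10–30 μM (positive control), with or without NAC (50–500 μM) as scavenger. CellROX was then added at 5 μM final for 30 min. Cells were PBS-washed, fixed in 4% paraformaldehyde for 15 min, and fluorescence read at 535 nm.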

The subject of assay [2] is MCF7. Put plainly: Induction of apoptosis in human MCF7 cells assessed as increase in cleaved PARP 1 level at 30 uM by Western blot analysis. It counts as functional, cell-based. In short, it runs like this: (§2)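 Western blot of KOPN-8 and MCF-7 lysates made in RIPA-type buffer (Tris pH 7.5, Triton X-100, deoxycholate, SDS) with protease and phosphatase inhibitors. 30 μg protein per lane was run on 4–12% Bis-Tris SDS-PAGE and transferred to nitrocellulose. Blots were probed for cleaved caspase-7 and PARP-1 and detected with IR-dye secondaries. Menadione served as positive control: 10 μM in KOPN-8, 30 μM in MCF-7. Blots are representative of three independent experiments.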
In general terms: A western blot detects proteins with antibodies after separation by electrophoresis.

Assay [3] relates to MCF7. Put plainly: Induction of apoptosis in human MCF7 cells assessed as increase in cleaved caspase 7 level at 30 uM by Western blot analysis. It counts as functional, cell-based. The gist of the method: as §2
Assay [4] has as its system KOPN-8. Put plainly: Induction of apoptosis in human KOPN8 cells assessed as increase in cleaved PARP 1 level at 10 uM by Western blot analysis. Type of assay: functional, cell-based. In short, it runs like this:
as §2

For assay [5], the system named is KOPN-8. Put plainly: Induction of apoptosis in human KOPN8 cells assessed as increase in cleaved caspase 7 level at 10 uM by Western blot analysis. It counts as functional, cell-based. In short, it runs like this:
as §2

The test system of assay [6] is MCF7. Put plainly: Induction of ROS generation in human MCF7 cells at 10 to 30 uM incubated for 1 hr in presence of NAC by CellROX green reagent based fluorescence assay. It counts as functional, cell-based. The gist of the method:
(§3)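 CellROX green ROS assay: cells exposed 1 h at 37 °C (30 μM) with DMSO 0.5% (v/v) negative control, menadione 10 μM positive control, ± NAC (100 μM per figure legend). CellROX green added at 5 μM final, 30 min more; washed, fixed in 4% paraformaldehyde 15 min, fluorescence read at 485 ex/535 em. Mean and SD of at least three experiments; two-way ANOVA.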

The subject of assay [7] is MCF7. Put plainly: Induction of ROS generation in human MCF7 cells at 10 to 30 uM incubated for 1 hr by CellROX green reagent based fluorescence assay. It counts as functional, cell-based. The gist of the method: as §3
Assay [8] deals with U2OS. Put plainly: Induction of ROS generation in human U2OS cells at 10 to 30 uM incubated for 1 hr by CellROX green reagent based fluorescence assay. Type of assay: functional, cell-based. The gist of the method:
as §1

Assay [9] relates to KOPN-8. Put plainly: Cell cycle arrest in human KOPN8 cells assessed as increase in accumulation at S phase at 2 uM incubated for 24 hrs by propidium iodide staining based flow cytometric analysis. It counts as functional. In short, it runs like this: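 KOPN-8 cells plated at 1.00 × 10^6 cells/plate and held 12 h at 37 °C in 5% CO2, then treated for 24 h. Cells were fixed in cold methanol, RNase-treated and stained with PI (50 μg/mL). Cell-cycle distribution by flow cytometry, with DMSO as vehicle control.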

For the compound `CC1=CC(=O)c2ccccc2C1=O`, the result in the assay on U2OS [1] and in the assay on MCF7 [6] was inactive. Besides, the outcome in the assay on MCF7 [2], in the assay on MCF7 [3], in the assay with KOPN-8 [4], in the assay with KOPN-8 [5], in the assay on MCF7 [7] and in the assay on U2OS [8] was Active.
`CN[C@@H]1C[C@H]2O[C@@](C)([C@@H]1OC)n1c3ccccc3c3c4c(c5c6ccccc6n2c5c31)C(=O)NC4`: the outcome with KOPN-8 [9] was Active.
